Source: EPA's CvTdb concentration-time database

Assays:
Hamster [1] = assay: concentration in plasma after dosing; conditions: dosed: 2,4-Dichlorophenoxyacetic acid, 8.0 mg/kg, iv, Male, Syrian Golden
Summary of the method: (§1)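 Points were largely digitised from plot screenshots with WebPlotDigitizer or otherwise copied from tables, and they remain in the units each source reported. They come from published in vivo toxicokinetic studies and two structured collections. Sampling and analytical methods follow each source and were often not reported.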

Hamster [2] = assay: concentration in plasma after dosing; conditions: dosed: 2,4-Dichlorophenoxyacetic acid, 8.0 mg/kg, iv, Male, Syrian Golden; remark: listed apart in the source
Summary of the method: as §1

Mouse [3] = assay: concentration in plasma after dosing; conditions: dosed: 2,4-Dichlorophenoxyacetic acid, 1.0 mg/kg, iv, Male, B6C3F1
Rat [4] = assay: concentration in plasma after dosing; conditions: 0.25 h; dosed: 2-Hydroxy-4-methoxybenzophenone; 500 mg/kg; oral; Male; F344
Mouse [5] = assay: concentration in plasma after dosing; conditions: 2.5 min; dosed: 2-Hydroxy-4-methoxybenzophenone; 250 mg/kg; oral; Female; B6C3F1
Rat [6] = assay: concentration in plasma after dosing; conditions: dosed: 2-Hydroxy-4-methoxybenzophenone, 100 mg/kg, oral, Male, F344
Mouse [7] = assay: concentration in plasma after dosing; conditions: 10 min; dosed: 2-Hydroxy-4-methoxybenzophenone; 50 mg/kg; iv; Female; B6C3F1
Rat [8] = assay: concentration in plasma after dosing; conditions: dosed: 2-Hydroxy-4-methoxybenzophenone, 250 mg/kg, oral, Female, F344
Mouse [9] = assay: concentration in plasma after dosing; conditions: 2 h; dosed: 2-Hydroxy-4-methoxybenzophenone; 250 mg/kg; oral; Male; B6C3F1
Mouse [10] = assay: concentration in plasma after dosing; conditions: 2 h; dosed: 2-Hydroxy-4-methoxybenzophenone; 250 mg/kg; oral; Male; B6C3F1; remark: listed apart in the source
Rat [11] = assay: concentration in plasma after dosing; conditions: 2 min; dosed: Methyleugenol; 37 mg/kg; iv; Female; F344
Rat [12] = assay: concentration in brain after dosing; conditions: 6 h; dosed: Perfluorohexane-1-sulphonic acid – potassium salt; 16 mg/kg; oral; Female; F344
Rat [13] = assay: concentration in brain after dosing; conditions: 12 h; dosed: Perfluorohexane-1-sulphonic acid – potassium salt; 16 mg/kg; oral; Female; F344
Rat [14] = assay: concentration in plasma after dosing; conditions: 12 h; dosed: Primidone; 80 mg/kg; oral; Female; F344
Rat [15] = assay: concentration in plasma after dosing; conditions: 1.5 h; dosed: Primidone; 130 mg/kg; oral; Female; F344
Rat [16] = assay: concentration in plasma after dosing; conditions: 6 h; dosed: Primidone; 130 mg/kg; oral; Female; F344
Rat [17] = assay: concentration in plasma after dosing; conditions: 3 h; dosed: Primidone; 80 mg/kg; oral; Male; F344
Rat [18] = assay: concentration in plasma after dosing; conditions: 1.5 h; dosed: Primidone; 30 mg/kg; oral; Female; F344
Rat [19] = assay: concentration in plasma after dosing; conditions: 0.5 h; dosed: Primidone; 130 mg/kg; oral; Female; F344
Rat [20] = assay: concentration in plasma after dosing; conditions: 20 h; dosed: Pyridine; 25 mg/kg; oral; Male; F344
Rat [21] = assay: concentration in plasma after dosing; conditions: 20 min; dosed: Pyridine; 10 mg/kg; iv; Male; F344
Rat [22] = assay: concentration in plasma after dosing; conditions: 2 min; dosed: alpha-Thujone; 25 mg/kg; oral; Female; Harlan Sprague Dawley
Rat [23] = assay: concentration in plasma after dosing; conditions: 3 h; dosed: alpha-Thujone; 50 mg/kg; oral; Female; Harlan Sprague Dawley
Rat [24] = assay: concentration in plasma after dosing; conditions: 10 min; dosed: alpha-Thujone; 25 mg/kg; oral; Male; Harlan Sprague Dawley
Rat [25] = assay: concentration in brain after dosing; conditions: 1.5 h; dosed: alpha-Thujone; 25 mg/kg; oral; Male; Harlan Sprague Dawley
Rat [26] = assay: concentration in plasma after dosing; conditions: 6 h; dosed: alpha-Thujone; 50 mg/kg; oral; Female; Harlan Sprague Dawley
Rat [27] = assay: concentration in plasma after dosing; conditions: 6 h; dosed: alpha-Thujone; 50 mg/kg; oral; Female; Harlan Sprague Dawley; remark: listed apart in the source
human = assay: amount in urine after dosing (mg cumulative excretion); conditions: dosed: trichloroethylene, inhalation, duration: 8 hr
Summary of the method: as §1

O=C(O)COc1ccc(Cl)cc1Cl [2,4-Dichlorophenoxyacetic acid]
Conditions	concentration in plasma [ng/mL]
Hamster [1], 5 min	55300
Hamster [1], 40 min	3090
Hamster [2], 0.25 h	13500
Hamster [2], 0.5 h	7690
Mouse [3], 0.25 h	8220
Mouse [3], 0.5 h	6040
Mouse [3], 1 h	3120
Mouse [3], 2.5 h	266
Mouse [3], 3 h	1250
Mouse [3], 5 min	6550

O=C(c1ccccc1)c1ccc(O)cc1O [2,4-Dihydroxybenzophenone]
Conditions	concentration in plasma [ng/mL]
Mouse [5]	53.1
Mouse [7]	1610
Mouse [9]	266
Mouse [10]	338
Rat [4]	103

concentration in plasma [ng/mL]
Conditions	0.25 h	3 h	4 h	10 min
Rat [6]	91	–	43.8	–
Rat [8]	–	213	–	128

C=CCc1ccc(OC)c(OC)c1 [Methyleugenol]
Conditions	concentration in plasma [ng/mL]
Rat [11]	47500

O=S(=O)([O-])C(F)(F)C(F)(F)C(F)(F)C(F)(F)C(F)(F)C(F)(F)F.[K+] [Perfluorohexane-1-sulphonic acid – potassium salt]
Conditions	concentration in brain [ng/g]
Rat [12]	1520
Rat [13]	1770

CCC1(c2ccccc2)C(=O)NCNC1=O [Primidone]
Conditions	concentration in plasma [ng/mL]
Rat [14]	15800
Rat [15]	68100
Rat [16]	74300
Rat [17]	37200
Rat [18]	20600
Rat [19]	18800

c1ccncc1 [Pyridine]
Conditions	concentration in plasma [ng/mL]
Rat [20]	143
Rat [21]	6010

CC(C)[C@]12CC(=O)[C@H](C)[C@H]1C2 [alpha-Thujone]
Conditions	concentration in brain [ng/g]	concentration in plasma [ng/mL]
Rat [22]	–	10.6
Rat [23]	–	244
Rat [24]	–	243
Rat [25]	234	–
Rat [26]	–	169
Rat [27]	–	162

OCC(Cl)(Cl)Cl [trichloroethanol]
human
Conditions	amount in urine
7.932 h, 97 ppm	111
7.949 h, 54 ppm	76.3
8.43 h, 97 ppm	104
8.618 h, 54 ppm	55.6
9.257 h, 97 ppm	96.4
23.71 h, 54 ppm	175
23.74 h, 97 ppm	288
24.11 h, 54 ppm	191
24.33 h, 97 ppm	255
24.69 h, 97 ppm	352
47.97 h, 97 ppm	393
47.99 h, 97 ppm	364
48.13 h, 97 ppm	417
49.69 h, 54 ppm	258
49.75 h, 54 ppm	291
71.65 h, 54 ppm	301
71.89 h, 54 ppm	323
72.02 h, 97 ppm	395
72.49 h, 97 ppm	431
72.5 h, 97 ppm	422
95.28 h, 54 ppm	314
95.43 h, 54 ppm	328
95.87 h, 97 ppm	444
95.88 h, 97 ppm	429
96.05 h, 97 ppm	408
119.38 h, 54 ppm	345
119.39 h, 54 ppm	327
119.52 h, 97 ppm	409
119.58 h, 97 ppm	452
119.67 h, 97 ppm	430
142.52 h, 54 ppm	348
142.61 h, 54 ppm	331
143.45 h, 97 ppm	458
143.64 h, 97 ppm	412
143.71 h, 97 ppm	433
166.64 h, 54 ppm	352
167.26 h, 97 ppm	433
167.33 h, 97 ppm	463
167.44 h, 97 ppm	411
191.64 h, 97 ppm	414
191.88 h, 97 ppm	432
192.11 h, 97 ppm	466
